Measurements of several laboratories.
Compare with care: the assays were run in different laboratories.

SMILES | cell line | test | conditions | endpoint | value
O=C(O)c1cc(S(=O)(=O)NCc2ccco2)c(Cl)cc1N1CCCCC1 | human PBMC | cell migration | 10 µM | inhibition | 42%
Cn1cncc1[C@@](N)(c1ccc(Cl)cc1)c1ccc2c(c1)c(-c1cccc(Cl)c1)cc(=O)n2C | CAL-27 | cell growth or viability | 72 h | IC50 | 9.78 µM
O=C(Oc1ccc(-n2cccc2)cc1)[c-]1cccc1.[Fe+2].c1cc[cH-]c1 | MCF-10A | cell growth or viability, MTT | 72 h | IC50 | 1.8 µM
N[C@@H](Cc1ccc(N(CCCl)CCCl)cc1)C(=O)O | MCF-10A | cell growth or viability, CCK-8 | 48 h | IC50 | > 50 µM
O=C(c1cc(Cl)c(Cl)[nH]1)c1c(O)cccc1O | MDCK | cell growth or viability, MTT | 72 h | IC50 | 1.3 mg/L
O=C(O)C(Cl)Cl | HCT-15 | cell growth or viability, MTT | 72 h | IC50 | > 50 µM
Cc1cc(C)c(N2CCN(c3c(C)cc(C)cc3C)C2=[Se])c(C)c1 | HCT-15 | cell growth or viability, MTT | 72 h | IC50 | 10.2 µM
O=C(O)CCCc1ccc(N(CCCl)CCCl)cc1 | MCF-10A | cell growth or viability, CCK-8 | 48 h | IC50 | > 50 µM
O=C(O)c1ccccc1NCc1ccco1 | human PBMC | cell migration | 10 µM | inhibition | 82%
[Se]=c1n(C2CCCCC2)ccn1C1CCCCC1 | HCT-15 | cell growth or viability, MTT | 72 h | IC50 | 14.2 µM
CCCCCCc1ccc(O)cc1O | human PBMC | cell migration | 10 µM | inhibition | 57%
O=C(Oc1ccc(Br)cc1)[c-]1cccc1.[Fe+2].c1cc[cH-]c1 | MCF-10A | cell growth or viability, MTT | 72 h | IC50 | 353 µM
NS(=O)(=O)c1cc(C(=O)O)c(NCc2ccco2)cc1Cl | human PBMC | cell migration, inhibitor |  | IC50 | ~1 µM
COc1cc2c3c(n(CCCNCCO)c(=O)c2cc1OC)-c1cc2c(cc1C3=O)OCO2 | HOP-62 | cell growth or viability |  | GI50 | 0.02 µM
CCCCCCCCCCCCCCCC[N+](C)(C)C | MDCK | cell growth or viability, MTT |  | IC50 | 9 µM
CN1CCCN=C1/C=C/c1cccs1 | human PBMC | cell migration | 10 µM | inhibition | 76%
